Starred links: 1 amine or outer side, 2 acyl side, 3 side chain; linkers in the order of their positions; H or OH if unused. Non-standard residues stand in square brackets, D forms with d. Residues, ends and D or L forms follow the SMILES beside them. *: point of attachment. X2 = O=C(CCC(=O)[*:2])[C@H](Cc1ccccc1)N[*:1]; X1 = O=C(CCC(=O)[*:2])[C@@H]1CCCN1[*:1]; X3 = O=C1CCN([*:1])[C@H]1C(=O)[*:2]; Cyclobutanecarbonyl = O=C(C1CCC1)*; Nle = CCCC[C@H](N)C(=O)O
Tests used:
[1] = molecular target: Angiotensin-converting enzyme (Oryctolagus cuniculus) (UniProt P12822); assay: Inhibition of Angiotensin I converting enzyme from rabbit lung; conditions: read-out: I50
Rattus norvegicus [2] = species on record: Rattus norvegicus; assay: Time required for 100% degradation in rat intestinal homogenate; type: ADME
In short: (§1)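 Rat small intestine was taken immediately after sacrifice and minced in Krebs Ringer (10 mL/g). Peptide (0.2–0.5 μmol) mixed with homogenate (1.0 mL per μmol), shaken at 37 °C. Degradation followed by TLC.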

trypsin = assay: Time required for 50% degradation by trypsin; type: ADME; conditions: read-out: Time
Rattus norvegicus [3] = species on record: Rattus norvegicus; assay: Time required for 100% degradation in rat stomach homogenate; type: ADME
In short: (§2)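 Peptide, partially neutralized with 0.1 N HCl, incubated at 37 °C with 150 mg rat stomach homogenate. Breakdown monitored by TLC.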

[4] = Time required for 50% degradation in rat stomach homogenate; type: ADME; conditions: read-out: Time (converted)
In short: as §2

[5] = Time required for 50% degradation in rat intestinal homogenate; type: ADME; conditions: read-out: Time (converted)
In short: as §1

chymotrypsin = assay: Time required for 50% degradation by chymotrypsin; type: ADME; conditions: read-out: Time (converted)
In short: (§3)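 Peptide (0.5–1.0 μmol) in 0.1 M Tris, pH 7.8, stirred at room temperature with chymotrypsin (37 units dissolved in 50 mL cold 0.001 N HCl; 0.050 mL per μmol peptide). Degradation followed over time by TLC.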

[6] = Time required for degradation by pepsin (none); type: ADME
[7] = Time required for 100% degradation by trypsin; type: ADME
Rattus norvegicus [8] = assay: Inhibition of angiotensin I induced blood pressure in normotensive anesthetized rats at 30 ug/kg (i.v.) for 60 min; type: functional
In short: (§4)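 Male Sprague-Dawley normotensive rats (290-540 g), pentobarbital-anesthetized (50 mg/kg ip), intubated. Jugular vein cannulated for iv dosing and carotid artery for blood pressure. Control pressor response to angiotensin I (175 ng/kg iv) taken after vehicle (1 mL/kg). Compound given iv in distilled water or 5% sodium bicarbonate. Angiotensin I challenge repeated at 1.5 to 75 min, rise in pressure compared with control.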

Rattus norvegicus [9] = assay: Inhibition of angiotensin I induced blood pressure in normotensive anesthetized rats at 10 ug/kg (i.v.) for 30 min; type: functional
In short: as §4

Rattus norvegicus [10] = assay: Inhibition of angiotensin I induced blood pressure in normotensive anesthetized rats at 1 ug/kg (i.v.) for 10 min; type: functional
In short: as §4

Rattus norvegicus [11] = assay: Inhibition of angiotensin I induced blood pressure in normotensive anesthetized rats at 1 ug/kg (i.v.) for 30 min; type: functional
In short: as §4

Rattus norvegicus [12] = assay: Inhibition of angiotensin I induced blood pressure in normotensive anesthetized rats at 1 ug/kg (i.v.) for 5 min; type: functional
In short: as §4

Rattus norvegicus [13] = assay: Inhibition of angiotensin I induced blood pressure in normotensive anesthetized rats at 30 ug/kg (i.v.) for 5 min; type: functional
In short: as §4

Rattus norvegicus [14] = assay: Inhibition of angiotensin I induced blood pressure in normotensive anesthetized rats at 10 ug/kg (i.v.) for 5 min; type: functional
In short: as §4

Rattus norvegicus [15] = assay: Inhibition of angiotensin I induced blood pressure in normotensive anesthetized rats at 30 ug/kg (i.v.) for 1.5 min; type: functional
In short: as §4

Rattus norvegicus [16] = assay: Inhibition of angiotensin I induced blood pressure in normotensive anesthetized rats at 1 ug/kg (i.v.) for 60 min; type: functional
In short: as §4

Rattus norvegicus [17] = assay: Inhibition of angiotensin I induced blood pressure in normotensive anesthetized rats at 1 ug/kg (i.v.) for 1.5 min; type: functional
In short: as §4

Rattus norvegicus [18] = assay: Inhibition of angiotensin I induced blood pressure in normotensive anesthetized rats at 10 ug/kg (i.v.) for 60 min; type: functional
In short: as §4

Rattus norvegicus [19] = assay: Inhibition of angiotensin I induced blood pressure in normotensive anesthetized rats at 10 ug/kg (i.v.) for 10 min; type: functional
In short: as §4

Rattus norvegicus [20] = assay: Inhibition of angiotensin I induced blood pressure in normotensive anesthetized rats at 30 ug/kg (i.v.) for 75 min; type: functional
In short: as §4

Rattus norvegicus [21] = assay: Inhibition of angiotensin I induced blood pressure in normotensive anesthetized rats at 10 ug/kg (i.v.) for 1.5 min; type: functional
In short: as §4

Rattus norvegicus [22] = assay: Inhibition of angiotensin I induced blood pressure in normotensive anesthetized rats at 30 ug/kg (i.v.) for 30 min; type: functional
In short: as §4

Rattus norvegicus [23] = assay: Inhibition of angiotensin I induced blood pressure in normotensive anesthetized rats at 30 ug/kg (i.v.) for 10 min; type: functional
In short: as §4

pepsin = assay: Time required for 50% degradation by pepsin; type: ADME; conditions: read-out: Time (converted)
Rattus norvegicus [24] = assay: Inhibition of angiotensin I induced blood pressure in normotensive anesthetized rats at 10 ug/kg (i.v.) for 75 min; type: functional; conditions: in the assay text read “30 ug/kg” for “10 ug/kg”
In short: as §4

[25] = Time required for degradation by trypsin (none); type: ADME
[26] = Time required for degradation by chymotrypsin (none); type: ADME
In short: as §3

[27] = molecular target: T1, Angiotensin-converting enzyme (Rattus norvegicus, UniProt P47820); assay: Inhibition of Angiotensin I converting enzyme in normotensive rat; type: functional; conditions: read-out: I50 (converted)
T1 sequence (P47820 whole entry): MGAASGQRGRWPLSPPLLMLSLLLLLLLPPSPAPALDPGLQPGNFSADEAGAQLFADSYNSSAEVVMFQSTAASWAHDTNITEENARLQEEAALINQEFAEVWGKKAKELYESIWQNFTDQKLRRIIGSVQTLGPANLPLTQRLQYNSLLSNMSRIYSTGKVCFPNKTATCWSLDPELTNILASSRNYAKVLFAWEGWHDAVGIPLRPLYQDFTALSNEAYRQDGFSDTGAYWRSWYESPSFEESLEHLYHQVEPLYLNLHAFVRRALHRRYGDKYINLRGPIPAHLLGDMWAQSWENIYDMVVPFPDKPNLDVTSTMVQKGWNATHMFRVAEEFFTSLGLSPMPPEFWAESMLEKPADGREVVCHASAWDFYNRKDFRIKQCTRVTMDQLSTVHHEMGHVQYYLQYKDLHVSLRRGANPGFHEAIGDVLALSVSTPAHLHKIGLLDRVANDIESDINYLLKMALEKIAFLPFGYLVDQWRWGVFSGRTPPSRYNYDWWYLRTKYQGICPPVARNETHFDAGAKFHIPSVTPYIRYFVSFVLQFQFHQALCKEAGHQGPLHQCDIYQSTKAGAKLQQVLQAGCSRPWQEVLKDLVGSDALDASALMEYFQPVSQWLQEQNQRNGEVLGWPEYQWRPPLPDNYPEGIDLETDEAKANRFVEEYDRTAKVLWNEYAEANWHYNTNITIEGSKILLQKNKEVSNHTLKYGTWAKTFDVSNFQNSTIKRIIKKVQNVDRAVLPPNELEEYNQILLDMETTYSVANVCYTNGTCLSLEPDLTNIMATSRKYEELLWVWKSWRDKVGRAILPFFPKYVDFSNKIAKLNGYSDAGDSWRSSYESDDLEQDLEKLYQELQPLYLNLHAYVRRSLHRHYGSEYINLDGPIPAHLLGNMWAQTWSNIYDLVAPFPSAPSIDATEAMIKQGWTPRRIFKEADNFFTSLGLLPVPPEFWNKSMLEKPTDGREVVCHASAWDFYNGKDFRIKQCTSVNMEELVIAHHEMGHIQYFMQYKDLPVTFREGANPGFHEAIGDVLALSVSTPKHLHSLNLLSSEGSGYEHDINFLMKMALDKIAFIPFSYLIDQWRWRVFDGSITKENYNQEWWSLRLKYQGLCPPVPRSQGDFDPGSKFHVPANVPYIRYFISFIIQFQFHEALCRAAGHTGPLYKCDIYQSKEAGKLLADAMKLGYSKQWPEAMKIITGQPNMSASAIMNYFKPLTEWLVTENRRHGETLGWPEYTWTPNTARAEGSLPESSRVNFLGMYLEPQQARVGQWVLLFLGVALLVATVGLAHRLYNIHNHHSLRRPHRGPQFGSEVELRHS

Compound | IC50 [1] [nM] | Time (Rattus norvegicus [2]) [h] | half-life (trypsin) [min] | half-life [4] [h] | half-life [5] [h] | half-life (chymotrypsin) [h] | Time [6] [h] | Time [7] [min] | Inhibition over time (Rattus norvegicus [9]) [%] | Inhibition over time (Rattus norvegicus [10]) [%] | Inhibition over time (Rattus norvegicus [11]) [%] | Inhibition over time (Rattus norvegicus [12]) [%] | Inhibition over time (Rattus norvegicus [13]) [%] | Inhibition over time (Rattus norvegicus [14]) [%] | Inhibition over time (Rattus norvegicus [15]) [%] | Inhibition over time (Rattus norvegicus [17]) [%] | Inhibition over time (Rattus norvegicus [19]) [%] | Inhibition over time (Rattus norvegicus [21]) [%] | Inhibition over time (Rattus norvegicus [22]) [%] | Inhibition over time (Rattus norvegicus [23]) [%] | further results
NCCCCC(NC(=O)C1CCC1)C(=O)NC(Cc1ccccc1)C(=O)CCC(=O)N1CCCC1C(=O)O (stereo not given) | 6 |  |  |  |  |  |  |  |  |  |  |  |  |  |  |  |  |  |  |  | 
C[C@H](NC(=O)[C@H](Cc1ccccc1)NC(=O)[C@H](CCCCN)NC(=O)C1CCC1)C(=O)N1CCC[C@H]1C(=O)O (Cyclobutanecarbonyl-KFAP-OH) | 40 |  |  |  |  |  |  |  |  |  |  |  |  |  |  |  |  |  |  |  | 
NCCCC[C@H](NC(=O)[C@@H]1CCCN1C(=O)CNC(=O)[C@@H]1CCCN1C(=O)[C@H](Cc1ccc(O)cc1)NC(=O)C1CCC1)C(=O)N[C@@H](Cc1ccccc1)C(=O)NCC(=O)N1CCC[C@H]1C(=O)O (Cyclobutanecarbonyl-YPGPKFGP-OH) | 340 | 0.667 | < 5 | > 1 | 0.333 | 22 | 24 | 20 |  |  |  |  |  |  |  |  |  |  |  |  | Time (Rattus norvegicus [3]): 5 h
NCCCC[C@H](NC(=O)[C@@H]1CCCN1C(=O)CCC(=O)[C@@H]1CCCN1C(=O)[C@H](Cc1ccc(O)cc1)NC(=O)C1CCC1)C(=O)N[C@@H](Cc1ccccc1)C(=O)CCC(=O)N1CCC[C@H]1C(=O)O (Cyclobutanecarbonyl-Y[X1]PK[X2]P-OH) | 3.4 | 5 | 5 |  | 1 | 22 | 20 | 60 | 7.8 | 0 | 0 | 0 | 45 | 23.5 | 79.5 | 24.3 | 14.5 | 39.5 | 17.3 | 31.5 | Inhibition over time (Rattus norvegicus [8]): 15.3%; Inhibition over time (Rattus norvegicus [16]): 0%; Inhibition over time (Rattus norvegicus [18]): 0%; Inhibition over time (Rattus norvegicus [20]): 12.5%
CCCC[C@H](NC(=O)[C@@H]1CCCN1C(=O)CCC(=O)[C@@H]1CCCN1C(=O)[C@H](Cc1ccc(O)cc1)NC(=O)C1CCC1)C(=O)N[C@@H](Cc1ccccc1)C(=O)CCC(=O)N1CCC[C@H]1C(=O)O (Cyclobutanecarbonyl-Y[X1]P[Nle][X2]P-OH) | 8 | 23 |  | 5 | 7 |  |  |  | 0 | 24.3 | 22.4 | 25.6 | 59.8 | 27.5 | 88.5 | 26.3 | 14.5 | 64.3 | 30.8 | 37 | half-life (pepsin): 3 h; Inhibition over time (Rattus norvegicus [24]): 0%; Time [25]: 24 h; Time [26]: 24 h
C[C@H](NC(=O)[C@H](Cc1ccccc1)NC(=O)[C@H](CCCCN)NC(=O)[C@@H]1NCCC1=O)C(=O)N1CCC[C@H]1C(=O)O (H-[X3]KFAP-OH) |  |  |  |  |  |  |  |  |  |  |  |  |  |  |  |  |  |  |  |  | IC50 [27]: 87.3 nM

— ChEMBL document CHEMBL1124054, “Synthesis and biological activity of ketomethylene-containing nonapeptide analogues of snake venom angiotensin converting enzyme inhibitors” (J Med Chem, 1988)
